Results on six molecules are retold here after ChEMBL document CHEMBL2346548, “Design, synthesis, and structure-activity relationship studies of tryptanthrins as antitubercular agents” (J Nat Prod, 2013).

Series [1] is described as follows: Permeability across basolateral to apical side in human Caco2 cells incubated for 1 hr at 37 degC by HPLC-MS/MS method. To be noted: Caco-2. It counts as ADME, cell-based.
Series [2] deals with Mycobacterium tuberculosis. The experiment in a line: Antitubercular activity against Mycobacterium tuberculosis H37Rv incubated at 37 degC for 14 days in presence of 40% human serum by microplate alamar blue assay. It counts as functional. To be noted: 336 h. The gist of the method: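 This is the MABA run in 7H9 broth containing 40% human serum. Compounds were 2-fold serially diluted, and wells were inoculated with H37Rv at 2 × 10⁵ CFU/mL. Incubation was at 37 °C for 14 days, then Alamar Blue was added. MIC was the lowest concentration preventing the blue-to-pink colour change.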
A general note: Resazurin is reduced to fluorescent resorufin, in cell work by metabolically active cells.

Series [3] in a line: Solubility in simulated intestinal fluid at pH 7.6 by HPLC method. It counts as physicochemical. The gist of the method: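 Simulated intestinal fluid medium; each analogue 200 μM final in 2% DMSO, shaken 24 h at room temperature, then HPLC with photodiode array read at 230 nm; duplicate, means given.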
In series [4] the test system is Mycobacterium tuberculosis. The series is described as follows: Antitubercular activity against non-replicating Mycobacterium tuberculosis H37Rv incubated for 10 days by LORA method. Type of series: functional. Particulars: 240 h. The gist of the method: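 H37Rv carrying pFCA-luxAB was adapted to low oxygen by gradual self-depletion in a sealed, slowly stirred flask. It was then exposed to compounds for 10 days under anaerobic conditions. Cultures recovered for 28 h in ambient oxygen before n-decanal substrate was added and luminescence read. MIC was the lowest concentration giving a 90% reduction in luminescence versus untreated controls.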

A short description of series [5]: Efflux ratio in human Caco2 cells incubated for 1 hr at 37 degC by HPLC-MS/MS method. Particulars: Caco-2. Type of series: ADME, cell-based. On the technique in general: Caco-2 monolayers are a common model of the intestinal barrier.
A short description of series [6]: Solubility in simulated gastric fluid at pH 1.5 by HPLC method. It counts as physicochemical. The gist of the method:
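Compound at 200 μM final in 2% DMSO in simulated gastric fluid, shaken 24 h at room temperature; HPLC-photodiode array detection at 230 nm; duplicate means.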

Another series has as its system Vero. The experiment in a line: Cytotoxicity against african green monkey Vero cells. It counts as cell-based, Chlorocebus sabaeus. Particulars: Chlorocebus sabaeus, Vero; read-out: IC50.
Series [7] can be described thus: Aqueous solubility in PBS buffer at pH 7.4 by HPLC method. Particulars: PBS buffer, read-out: solubility. It counts as physicochemical. The method in brief:
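Compound at 200 μM final in 2% DMSO in PBS pH 7.4, shaken 24 h at room temperature; quantified by HPLC with photodiode array detection at 230 nm; duplicate, mean reported.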

A short description of series [8]: Metabolic stability in human liver microsomes assessed as parent compound remaining at 1 uM incubated for 1 hr by HPLC-MS/MS method. It counts as ADME, Microsome. Particulars: read-out: Stability. The gist of the method: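 Pooled mixed-gender human liver microsomes (0.3 mg/mL protein), 1 μM compound with NADP-regenerating system in phosphate buffer pH 7.4, 1 h at 37 °C; parent measured at start and end by HPLC-MS/MS; duplicate means.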
(In general: Liver microsomes are a subcellular fraction often used to study metabolism.)

In series [9] the test system is Mycobacterium tuberculosis. The experiment in a line: Antitubercular activity against Mycobacterium tuberculosis H37Rv incubated at 37 degC for 7 days by microplate alamar blue assay. Type of series: functional. Particulars: for MIC: Mycobacterium tuberculosis, H37Rv, 168 h. The gist of the method: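 Mtb H37Rv was grown in 7H9 broth with glycerol, Casitone, 10% OADC and 0.05% Tween 80 to OD600 0.4. Compounds were 2-fold serially diluted from DMSO stocks in 7H9, and wells were inoculated at 2 × 10⁵ CFU/mL. After 7 days at 37 °C, Alamar Blue was added and read after a further 24 h. MIC was the lowest concentration preventing the blue-to-pink change.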

Series [10] is described as follows: Permeability across apical to basolateral side in human Caco2 cells incubated for 1 hr at 37 degC by HPLC-MS/MS method. Type of series: ADME, cell-based. Particulars: Caco-2. The method in brief: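 TC7 (Caco-2 subclone) monolayer; 10 μM compound in 1% DMSO in HBSS-MES pH 6.5 on apical donor side, basolateral receiver pH 7.4; shaken 1 h at 37 °C; receiver sampled, HPLC-MS/MS; duplicate means.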

The next series addresses CYP3A4 (Homo sapiens, UniProt P08684). The experiment in a line: Inhibition of human recombinant CYP3A4 at 10 uM incubated for 30 mins at 37 degC using 7-benzyloxy-4-(trifluoromethyl)coumarin substrate. It counts as ADME. To be noted: recombinant CYP3A4, probe 7-benzyloxy-4-(trifluoromethyl)coumarin.
For the next series, the target named is CYP2C19 (Homo sapiens, UniProt P33261). The series is described as follows: Inhibition of human recombinant CYP2C19 at 10 uM incubated for 60 mins at 37 degC using 3-cyano-7-ethoxycoumarin substrate. Particulars: recombinant CYP2C19, probe 3-cyano-7-ethoxycoumarin. Type of series: ADME.
The target of another series is CYP2C9 (Homo sapiens, UniProt P11712). The series is described as follows: Inhibition of human recombinant CYP2C9 at 10 uM incubated for 80 mins at 37 degC using 7-methoxy-4-trifluoromethylcoumarin substrate. Type of series: ADME. To be noted: recombinant CYP2C9, probe 7-methoxy-4-trifluoromethylcoumarin.
The nature of series [11]: Distribution coefficient, log D of the compound between n-octanol and PBS buffer at pH 7.4 incubated for 1 hr by shake flask method. It counts as physicochemical. The gist of the method:
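Partition between n-octanol and PBS pH 7.4 after 1 h shaking at room temperature; phases analysed by HPLC with photodiode detection; logD = log10 of organic/aqueous amount.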

The nature of series [12]: Protein binding in human plasma at 10 uM incubated for 8 hrs at 37 degC by equilibrium dialysis method. Type of series: ADME, cell-free. To be noted: read-out: PPB (converted). The method in brief:
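Equilibrium dialysis: 10 μM compound in 1% DMSO in human plasma vs 0.05 M phosphate buffer pH 7.5 across 12–14 K cutoff membrane, at least 8 h at 37 °C; HPLC-photodiode detection at 230 nm; duplicate means.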

In brackets after ≈: the same amount, converted by molar mass.

Chain of CYP2C19 (P33261 whole entry): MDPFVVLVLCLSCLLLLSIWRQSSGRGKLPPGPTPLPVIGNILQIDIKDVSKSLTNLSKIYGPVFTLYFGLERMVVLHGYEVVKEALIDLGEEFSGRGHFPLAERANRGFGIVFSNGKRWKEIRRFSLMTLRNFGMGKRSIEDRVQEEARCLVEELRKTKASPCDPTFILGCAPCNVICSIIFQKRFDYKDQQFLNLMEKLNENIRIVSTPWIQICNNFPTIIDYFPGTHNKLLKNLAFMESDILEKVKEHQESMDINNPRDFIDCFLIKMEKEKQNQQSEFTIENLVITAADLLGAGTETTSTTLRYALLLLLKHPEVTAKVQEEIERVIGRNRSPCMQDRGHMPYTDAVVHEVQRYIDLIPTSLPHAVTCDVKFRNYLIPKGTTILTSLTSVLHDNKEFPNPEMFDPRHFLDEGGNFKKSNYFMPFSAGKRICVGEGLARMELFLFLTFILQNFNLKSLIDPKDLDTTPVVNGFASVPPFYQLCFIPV
Chain of CYP2C9 (P11712 whole entry): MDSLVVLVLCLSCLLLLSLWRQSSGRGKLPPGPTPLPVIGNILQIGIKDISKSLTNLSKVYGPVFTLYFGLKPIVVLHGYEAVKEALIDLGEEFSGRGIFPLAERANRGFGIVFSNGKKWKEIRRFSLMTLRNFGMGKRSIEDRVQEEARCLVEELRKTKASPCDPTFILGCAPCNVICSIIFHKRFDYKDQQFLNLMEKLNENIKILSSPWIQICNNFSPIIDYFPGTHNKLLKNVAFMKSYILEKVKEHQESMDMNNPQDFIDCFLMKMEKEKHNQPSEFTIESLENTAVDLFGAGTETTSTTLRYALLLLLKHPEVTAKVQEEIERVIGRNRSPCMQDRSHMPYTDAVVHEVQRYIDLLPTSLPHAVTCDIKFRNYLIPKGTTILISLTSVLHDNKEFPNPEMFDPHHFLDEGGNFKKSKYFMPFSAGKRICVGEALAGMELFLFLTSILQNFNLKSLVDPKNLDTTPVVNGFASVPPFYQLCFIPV
Chain of CYP3A4 (P08684 whole entry): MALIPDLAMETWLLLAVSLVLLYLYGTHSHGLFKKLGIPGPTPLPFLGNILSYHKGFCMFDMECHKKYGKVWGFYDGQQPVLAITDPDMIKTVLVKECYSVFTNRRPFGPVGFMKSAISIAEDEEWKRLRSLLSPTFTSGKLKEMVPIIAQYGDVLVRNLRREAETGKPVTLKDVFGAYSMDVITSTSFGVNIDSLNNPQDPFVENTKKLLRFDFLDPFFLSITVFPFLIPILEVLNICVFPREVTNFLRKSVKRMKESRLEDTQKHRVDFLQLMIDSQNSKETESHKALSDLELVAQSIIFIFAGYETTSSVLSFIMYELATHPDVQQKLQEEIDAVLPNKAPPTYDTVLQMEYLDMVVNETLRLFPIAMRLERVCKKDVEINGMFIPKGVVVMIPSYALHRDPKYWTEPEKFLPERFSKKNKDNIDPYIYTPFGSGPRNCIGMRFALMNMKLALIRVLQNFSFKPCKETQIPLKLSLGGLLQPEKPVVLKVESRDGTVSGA

As for `O=C1c2cc(F)ccc2-n2c1nc1ccccc1c2=O`, in series [1], the Papp B→A (usually how fast a substance crosses the layer from the basolateral side) at 1 h came out at 29.9 ×10⁻⁶ cm/s. For the same molecule, the values for the MIC in series [2] and in series [9] were 0.5 µg/mL and 0.125 µg/mL (≈ 0.47 µM), respectively. In addition, the solubility (usually the dissolved amount per volume that the medium holds) in series [3] is 18.8 µM (≈ 5.01 µg/mL); in [6] it was 8.5 µM (≈ 2.26 µg/mL); in [7], 4.9 µM (≈ 1.3 µg/mL). Also, the MIC90 (commonly an inhibitory concentration at the 90% level, which refers to growth in some studies and to a panel of isolates in others) in series [4] was more than 50 µg/mL. Also, the efflux ratio (commonly a quotient of directional permeabilities that is used to spot active efflux) at 1 h in [5] is more than 1. Besides, the IC50 – broadly, the midpoint of a concentration-inhibition curve – in the series on Vero was more than 50 µg/mL. For the same molecule, the remaining at 1 h, 1 µM in [8] worked out at 46%. Besides, the Papp A→B (commonly how fast a substance crosses the layer from the apical side) at 1 h in [10] stood at 66.6 ×10⁻⁶ cm/s.
Molecule `O=C1c2cc(OC(F)(F)F)ccc2-n2c1nc1ccccc1c2=O` registered an apparent permeability from basolateral to apical (Papp B→A) at 1 h in series [1] of 5.8 ×10⁻⁶ cm/s. The minimum inhibitory concentration (MIC) (commonly the lowest concentration found to suppress growth) in series [2] turned out to be 0.5 µg/mL; in [9] it was 0.125 µg/mL (≈ 0.376 µM). In addition, the values for the solubility in [3], in [6] and in [7] were 31.3 µM (≈ 10.4 µg/mL), 1.5 µM (≈ 0.498 µg/mL) and 1 µM (≈ 0.332 µg/mL), respectively. The same molecule registered an MIC90 in series [4] of more than 50 µg/mL. Also, in [5], the efflux ratio at 1 h is more than 1. Besides, the IC50 in the series on Vero was more than 50 µg/mL. In addition, in series [8], the remaining at 1 h, 1 µM came to 59%. Besides, the Papp A→B at 1 h in series [10] worked out at 22 ×10⁻⁶ cm/s.
For `O=C1c2cc(Cl)ccc2-n2c1nc1ccc(F)cc1c2=O`, the Papp B→A at 1 h in series [1] was 2.1 ×10⁻⁶ cm/s. In addition, the minimal inhibitory concentration (MIC) amounted to 0.312 µg/mL in [2] and 0.156 µg/mL (≈ 0.519 µM) in [9]. In series [3], this molecule gave a solubility of 29.8 µM (≈ 8.96 µg/mL). This molecule displayed an MIC90 in [4] of more than 50 µg/mL. The IC50 in the series with Vero is 23.5 µg/mL (≈ 78.2 µM). The remaining at 1 h, 1 µM in series [8] came to 63%. In [10], this molecule registered a Papp A→B at 1 h of 2.2 ×10⁻⁶ cm/s.
Consider `O=C1c2ccc(Cl)cc2-n2c1nc1ccccc1c2=O`, for which, at CYP3A4, the inhibition (usually the share of the control response that was lost under treatment) at 0.5 h, 10 µM was determined as 7%. The molecule also had an apparent permeability from basolateral to apical (Papp B→A) at 1 h in series [1] of 0.1 ×10⁻⁶ cm/s. The inhibition at 1 h, 10 µM at CYP2C19 stood at 4%. In addition, the inhibition at 80 min, 10 µM on CYP2C9 is 25%. Besides, the MIC in series [2] was 0.5 µg/mL; in series [9], 0.25 µg/mL (≈ 0.884 µM). The logD – broadly, the decadic logarithm of the distribution of all forms, ionised or not, between an organic phase and buffer at a given pH – at 1 h in series [11] is 2.45. Besides, the solubility is 20.3 µM (≈ 5.74 µg/mL) in [3] and 71.9 µM (≈ 20.3 µg/mL) in series [6]. In addition, the MIC90 in series [4] is more than 50 µg/mL. Further, the half-inhibitory concentration (IC50) in the series on Vero is more than 50 µg/mL. Also, the remaining at 1 h, 1 µM in [8] worked out at 27%. Further, the MBC90 in [9] came to 0.5 µg/mL (≈ 1.77 µM). Further, the Papp A→B at 1 h in [10] worked out at 0.4 ×10⁻⁶ cm/s. Also, in series [12], the fraction unbound at 8 h, 10 µM was 0.01.
As to `O=C1c2cc(Cl)ccc2-n2c1nc1ccccc1c2=O`, the inhibition at 0.5 h, 10 µM at CYP3A4 is 10%. Further, the inhibition at 1 h, 10 µM on CYP2C19 came out at 13%. Moreover, the inhibition at 80 min, 10 µM on CYP2C9 was found to be 38%. The minimum inhibitory concentration (MIC) in series [2] was 0.25 µg/mL; in series [9], 0.125 µg/mL (≈ 0.442 µM). This molecule also showed a logD at 1 h in series [11] of 2.76. The solubility was 16.7 µM (≈ 4.72 µg/mL) in series [3], 26.8 µM (≈ 7.58 µg/mL) in series [6] and 3.3 µM (≈ 0.933 µg/mL) in series [7]. This molecule gave an MIC90 in series [4] of more than 50 µg/mL. Moreover, the IC50 in the series on Vero was more than 50 µg/mL. The molecule also had an MBC90 in [9] of 0.125 µg/mL (≈ 0.442 µM).
For `CCOC(=O)c1ccc2c(c1)C(=O)c1nc3ccccc3c(=O)n1-2`, the inhibition at 0.5 h, 10 µM at CYP3A4 was 5%. The molecule further displayed a Papp B→A at 1 h in series [1] of 0.8 ×10⁻⁶ cm/s. The inhibition at 1 h, 10 µM at CYP2C19 is 10%. The inhibition at 80 min, 10 µM at CYP2C9 came to 38%. Further, the MIC turned out to be 1 µg/mL in series [2] and 0.5 µg/mL (≈ 1.56 µM) in series [9]. The pH-dependent lipophilicity (logD) at 1 h in series [11] worked out at 2.94. In addition, the solubility was 11.1 µM (≈ 3.56 µg/mL) in series [3], 1.5 µM (≈ 0.48 µg/mL) in [6] and 3.8 µM (≈ 1.22 µg/mL) in series [7]. Moreover, the IC50 with Vero is more than 16 µg/mL. Moreover, the remaining at 1 h, 1 µM in series [8] was found to be 0%. Moreover, the Papp A→B at 1 h in series [10] turned out to be 4.2 ×10⁻⁶ cm/s. Besides, in series [12], the fraction unbound at 8 h, 10 µM is 0.016.
